For orientation: pIC50 means the negative decadic logarithm of the IC50, by convention in mol/L.

Consider 14 compounds from ChEMBL document CHEMBL3792345, “Isoquinoline-1,3-diones as Selective Inhibitors of Tyrosyl DNA Phosphodiesterase II (TDP2)” (J Med Chem, 2016).

For assay [1], the target named is T1, Tyrosyl-DNA phosphodiesterase 1 (Homo sapiens, UniProt Q9NUW8). Briefly: Inhibition of recombinant TDP1 (unknown origin) using 5'-[32P]-labeled single stranded oligonucleotide DNA containing 3'-phophotyrosine (N14Y) as substrate at 111 uM incubated for 15 mins by PAGE assay.
For the next assay, the species on record is Gallus gallus. The assay is described as follows: Potentiation of ETP-induced cytotoxicity against chicken DT40 knockout cells expressing human TDP2 after 72 hrs by ATPlite assay. Format: functional, cell-based. The essentials:
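DT40 cells lacking endogenous TDP2 and complemented with human TDP2, following an earlier protocol. CC90 is the concentration killing 90% of cells, measured without etoposide. For synergy, the compound was combined with different etoposide concentrations.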
(In general: Cellular ATP, detected with luciferase, serves as a proxy for viable cell number.)

Assay [2] deals with T2, Tyrosyl-DNA phosphodiesterase 2 (Homo sapiens, UniProt O95551).
T2 sequence (O95551 whole entry): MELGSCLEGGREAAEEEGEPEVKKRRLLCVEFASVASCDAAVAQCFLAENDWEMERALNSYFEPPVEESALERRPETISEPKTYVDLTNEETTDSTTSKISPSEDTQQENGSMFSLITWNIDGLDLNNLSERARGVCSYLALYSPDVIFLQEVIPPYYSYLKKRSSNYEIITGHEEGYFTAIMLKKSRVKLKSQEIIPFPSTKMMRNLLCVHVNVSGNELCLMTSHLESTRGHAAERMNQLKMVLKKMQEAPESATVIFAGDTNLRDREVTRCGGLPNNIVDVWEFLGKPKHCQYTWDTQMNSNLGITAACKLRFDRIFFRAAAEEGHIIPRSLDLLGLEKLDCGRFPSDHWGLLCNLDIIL
The assay is described as follows: Inhibition of recombinant human TDP2 using 18-mer single stranded oligonucleotide DNA as substrate incubated for 15 mins by PAGE assay. The essentials:
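1 nM TY18 substrate (α³²P-cordycepin-3′-labelled 18-mer ssDNA) with 25 pM recombinant human TDP2, 15 min at room temperature in LMP2 buffer (pH 7.5, 5 mM MgCl₂). Dose–response at 1.4, 4.1, 12.3, 37, 111 μM, resolved on gels. IC50 is mean ± SD of at least three independent experiments.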

Assay [3] in a line: Cytotoxicity against chicken DT40 knockout cells expressing human TDP2 after 72 hrs by ATPlite assay. Format: functional. The note with it: Gallus gallus, DT40, 72 h. The essentials: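 DT40 cells lacking endogenous TDP2 and complemented with human TDP2, following an earlier protocol. For synergy, the compound was combined with different etoposide concentrations.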
The target in assay [4] is T2, Tyrosyl-DNA phosphodiesterase 2. Briefly: Inhibition of human TDP2 expressed in DT40 cells (TDP2-knockout) using 18-mer single stranded oligonucleotide DNA as substrate incubated for 15 mins by PAGE assay. A digest of the protocol:
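Extract from 1 × 10⁷ TDP2−/− DT40 cells complemented with human TDP2, prepared as the TDP1 extracts. 1 nM TY18 substrate (α³²P-cordycepin-3′-labelled 18-mer) with 5 μg/mL extract ± inhibitor, 15 min at room temperature. Products resolved on gel.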

The target of assay [5] is T1, Tyrosyl-DNA phosphodiesterase 1. Briefly: Inhibition of recombinant TDP1 (unknown origin) using 5'-[32P]-labeled single stranded oligonucleotide DNA containing 3'-phophotyrosine (N14Y) as substrate incubated for 15 mins by PAGE assay.
For assay [6] the target is unchanged. Briefly: Inhibition of human TDP1 expressed in DT40 cells (TDP1-knockout) using N14Y single stranded oligonucleotide DNA as substrate incubated for 15 mins by PAGE assay.

pIC50: −log10 of the molar value. The source made the active and inactive calls.

T1 sequence (Q9NUW8 whole entry): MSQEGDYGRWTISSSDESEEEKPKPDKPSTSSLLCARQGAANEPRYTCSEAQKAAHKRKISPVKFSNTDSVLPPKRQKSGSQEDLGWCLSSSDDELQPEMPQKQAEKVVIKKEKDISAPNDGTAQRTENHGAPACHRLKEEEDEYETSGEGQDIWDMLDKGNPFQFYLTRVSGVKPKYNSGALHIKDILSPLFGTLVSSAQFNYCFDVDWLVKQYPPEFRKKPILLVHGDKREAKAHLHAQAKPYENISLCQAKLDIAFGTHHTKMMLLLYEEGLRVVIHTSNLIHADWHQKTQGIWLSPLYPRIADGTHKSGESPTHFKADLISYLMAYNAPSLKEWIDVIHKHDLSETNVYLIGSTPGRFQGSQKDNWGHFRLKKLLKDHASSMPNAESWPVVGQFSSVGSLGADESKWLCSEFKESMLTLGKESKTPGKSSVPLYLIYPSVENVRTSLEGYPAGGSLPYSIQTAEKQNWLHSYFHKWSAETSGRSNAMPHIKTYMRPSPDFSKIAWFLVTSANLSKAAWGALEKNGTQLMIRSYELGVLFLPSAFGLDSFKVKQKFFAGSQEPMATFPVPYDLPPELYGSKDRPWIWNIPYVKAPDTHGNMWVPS

Consider `O=C1Cc2cc(-c3nc4ccccc4s3)ccc2C(=O)N1`, for which, in assay [1], the inhibition entry is “inactive”. Further, the result in the assay listed under Gallus gallus was inactive. The pIC50 is 5.29 in assay [2] and 4.96 in assay [4]. In assay [3], this compound registered a CC90 of 12 µM.
In the case of `O=C1Cc2cc(-c3ccco3)ccc2C(=O)N1O`, the pIC50 in assay [2] and in assay [5] was less than 3.95 in each case.
Take `O=C1Cc2ccc(C(=O)O)cc2C(=O)N1`: the inhibition entry in assay [1] was “inactive”. The outcome in the assay listed under Gallus gallus was inactive. Besides, the pIC50 in assay [2] is 5.52; in assay [4], 5.28. In addition, in assay [3], the CC90 was greater than 50 µM.
Take `O=C1Cc2cc(-c3ccco3)ccc2C(=O)N1`: the result in the assay listed under Gallus gallus was inactive. Besides, the pIC50 was 5.00 in assay [2], less than 3.95 in assay [5], 4.60 in assay [4] and less than 3.95 in assay [6].
In the case of `O=C1Cc2cc(I)ccc2C(=O)N1`, the inhibition entry in assay [1] was “inactive”. Also, in the assay filed under Gallus gallus, the outcome was inactive. Besides, the pIC50 was 5.12 in assay [2] and 5.03 in assay [4]. The CC90 in assay [3] came out at 9.5 µM.
Regarding `O=C1Cc2cc(-c3cccc(Br)c3)ccc2C(=O)N1`, the inhibition entry in assay [1] is “inactive”. Besides, the pIC50 in assay [2] was 5.10; in assay [4], 5.19.
For `CS(=O)(=O)Nc1cccc(-c2ccc3c(c2)CC(=O)NC3=O)c1`, in that order: “inactive”, 4.74 and 4.60.
On to `O=C1Cc2cc(-c3cccc(C(=O)O)c3)ccc2C(=O)N1`, for which the inhibition entry in assay [1] was “inactive”. Moreover, the values for the pIC50 in assay [2] and in assay [4] were 4.68 and 4.38, respectively.
For `O=C1Cc2cccc(I)c2C(=O)N1`, in that order: “inactive”, 5.12 and 5.59.
For `O=C1Cc2cc(-c3cccc(O)c3)ccc2C(=O)N1`, in that order: “inactive”, 4.89 and 4.46.
For `CS(=O)(=O)Nc1ccc(-c2ccc3c(c2)CC(=O)NC3=O)cc1`, in that order: “inactive”, 5.72 and 5.66.
`CC(=O)c1cccc(-c2ccc3c(c2)CC(=O)NC3=O)c1`: in assay [1], the inhibition entry was “inactive”. Besides, the pIC50 in assay [2] was 5.26; in assay [4], 4.82.
For `O=C1Cc2cc(-c3cccc([N+](=O)[O-])c3)ccc2C(=O)N1`, in that order: “inactive”, 5.00 and 4.60.
On to `O=C1Cc2cc(-c3cccc(Cl)c3)ccc2C(=O)N1`, for which the inhibition result in assay [1] was “inactive”. The pIC50 in assay [2] was 5.25; in assay [4], 5.48.
